Measurements reported in ChEMBL document CHEMBL4689842, “EUbOPEN Chemogenomics Library wave 1” (2021).

Tests used:
Type in all cases: toxicity, cell-based
HEK-293T = assay: Incucyte cell viability with HEK293T; details: human, 10 µM, compound concentration 10 uM; note: filed as whole numbers so only -1 and 0 and 1 occur
U2OS [1] = assay: Multiplex assay against U2OS; details: human
Summary of the method: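 Values for tubulin, mitochondrial-mass and membrane-permeability phenotypes are per cents of cells with healthy nuclei. These cells were identified by CellPathfinder machine-learning gating of live cells that had been stained at seeding with Hoechst33342, BioTracker Green Microtubule Cytoskeleton Dye, MitoTracker Red and Annexin V Alexa Fluor 680 and imaged on a CQ1 microscope at 37°C and 5% CO2 after compound addition. The gating first set Hoechst high-intensity objects apart from normal cells, then split normal cells into healthy, pyknosed or fragmented nuclei, and pyknosed cells into mitotic or apoptotic.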

U2OS [2] = assay: Incucyte cell viability with U2OS; details: human, 10 µM, compound concentration 10 uM; note: filed as whole numbers so only -1 and 0 and 1 occur
[3] = 6 h, replicate number 1, timepoint 6 hours
[4] = 12 h, replicate number 1, timepoint 12 hours
[5] = 18 h, replicate number 1, timepoint 18 hours
[6] = 24 h, replicate number 1, timepoint 24 hours
[7] = 12 h, 1 µM, compound concentration 1 uM, replicate 1
[8] = 12 h, 1 µM, compound concentration 1 uM, replicate 2
[9] = 12 h, 10 µM, compound concentration 10 uM, replicate 1
[10] = 12 h, 10 µM, compound concentration 10 uM, replicate 2
[11] = 24 h, 1 µM, compound concentration 1 uM, replicate 1
[12] = 24 h, 1 µM, compound concentration 1 uM, replicate 2
[13] = 24 h, 10 µM, compound concentration 10 uM, replicate 1
[14] = 24 h, 10 µM, compound concentration 10 uM, replicate 2
[15] = 48 h, 1 µM, compound concentration 1 uM, replicate 1
[16] = 48 h, 1 µM, compound concentration 1 uM, replicate 2
[17] = 48 h, 10 µM, compound concentration 10 uM, replicate 1
[18] = 48 h, 10 µM, compound concentration 10 uM, replicate 2

SMILES: Cl.NC[C@@H]1O[C@H](C23CC4CC(CC(C4)C2)C3)Cc2c1ccc(O)c2O
- Growth Rate (HEK-293T; 0 h, replicate number 2, timepoint 0 hours): 1
- Growth Rate (HEK-293T; [3]): 0
- Growth Rate (HEK-293T; [4]): 0
- Growth Rate (HEK-293T; [5]): 0
- Growth Rate (HEK-293T; [6]): 0
- Population Apoptotic (%) (U2OS [1]; [7]): 60%
- Population Fragmented Nuclei (%) (U2OS [1]; [7]): 10%
- Population Healthy Nuclei (%) (U2OS [1]; [7]): 80%
- Population Hoechst High Intensity Objects (%) (U2OS [1]; [7]): 7%
- Population Membrane Permeable-Phenotype (%) (U2OS [1]; [7]): 5%
- Population Mitochondria Different-Phenotype (%) (U2OS [1]; [7]): 11%
- Population Mitotic Cells (%) (U2OS [1]; [7]): 40%
- Population Normal (%) (U2OS [1]; [7]): 92%
- Population Pyknosed Nuclei (%) (U2OS [1]; [7]): 9%
- Population Tubulin-Different-Phenotype (%) (U2OS [1]; [7]): 6%
- Total Cell Count (U2OS [1]; [7]): 116
- Population Apoptotic (%) (U2OS [1]; [8]): 0%
- Population Fragmented Nuclei (%) (U2OS [1]; [8]): 6%
- Population Healthy Nuclei (%) (U2OS [1]; [8]): 91%
- Population Hoechst High Intensity Objects (%) (U2OS [1]; [8]): 3%
- Population Membrane Permeable-Phenotype (%) (U2OS [1]; [8]): 2%
- Population Mitochondria Different-Phenotype (%) (U2OS [1]; [8]): 9%
- Population Mitotic Cells (%) (U2OS [1]; [8]): 100%
- Population Normal (%) (U2OS [1]; [8]): 96%
- Population Pyknosed Nuclei (%) (U2OS [1]; [8]): 2%
- Population Tubulin-Different-Phenotype (%) (U2OS [1]; [8]): 10%
- Total Cell Count (U2OS [1]; [8]): 95
- Population Apoptotic (%) (U2OS [1]; [9]): 37%
- Population Fragmented Nuclei (%) (U2OS [1]; [9]): 31%
- Population Healthy Nuclei (%) (U2OS [1]; [9]): 36%
- Population Hoechst High Intensity Objects (%) (U2OS [1]; [9]): 8%
- Population Membrane Permeable-Phenotype (%) (U2OS [1]; [9]): 3%
- Population Mitochondria Different-Phenotype (%) (U2OS [1]; [9]): 13%
- Population Mitotic Cells (%) (U2OS [1]; [9]): 62%
- Population Normal (%) (U2OS [1]; [9]): 92%
- Population Pyknosed Nuclei (%) (U2OS [1]; [9]): 31%
- Population Tubulin-Different-Phenotype (%) (U2OS [1]; [9]): 5%
- Total Cell Count (U2OS [1]; [9]): 150
- Population Apoptotic (%) (U2OS [1]; [10]): 52%
- Population Fragmented Nuclei (%) (U2OS [1]; [10]): 39%
- Population Healthy Nuclei (%) (U2OS [1]; [10]): 32%
- Population Hoechst High Intensity Objects (%) (U2OS [1]; [10]): 10%
- Population Membrane Permeable-Phenotype (%) (U2OS [1]; [10]): 9%
- Population Mitochondria Different-Phenotype (%) (U2OS [1]; [10]): 22%
- Population Mitotic Cells (%) (U2OS [1]; [10]): 47%
- Population Normal (%) (U2OS [1]; [10]): 89%
- Population Pyknosed Nuclei (%) (U2OS [1]; [10]): 27%
- Population Tubulin-Different-Phenotype (%) (U2OS [1]; [10]): 27%
- Total Cell Count (U2OS [1]; [10]): 76
- Population Apoptotic (%) (U2OS [1]; [11]): 46%
- Population Fragmented Nuclei (%) (U2OS [1]; [11]): 11%
- Population Healthy Nuclei (%) (U2OS [1]; [11]): 79%
- Population Hoechst High Intensity Objects (%) (U2OS [1]; [11]): 7%
- Population Membrane Permeable-Phenotype (%) (U2OS [1]; [11]): 2%
- Population Mitochondria Different-Phenotype (%) (U2OS [1]; [11]): 3%
- Population Mitotic Cells (%) (U2OS [1]; [11]): 53%
- Population Normal (%) (U2OS [1]; [11]): 92%
- Population Pyknosed Nuclei (%) (U2OS [1]; [11]): 9%
- Population Tubulin-Different-Phenotype (%) (U2OS [1]; [11]): 9%
- Total Cell Count (U2OS [1]; [11]): 146
- Population Apoptotic (%) (U2OS [1]; [12]): 42%
- Population Fragmented Nuclei (%) (U2OS [1]; [12]): 8%
- Population Healthy Nuclei (%) (U2OS [1]; [12]): 85%
- Population Hoechst High Intensity Objects (%) (U2OS [1]; [12]): 2%
- Population Membrane Permeable-Phenotype (%) (U2OS [1]; [12]): 5%
- Population Mitochondria Different-Phenotype (%) (U2OS [1]; [12]): 10%
- Population Mitotic Cells (%) (U2OS [1]; [12]): 57%
- Population Normal (%) (U2OS [1]; [12]): 97%
- Population Pyknosed Nuclei (%) (U2OS [1]; [12]): 6%
- Population Tubulin-Different-Phenotype (%) (U2OS [1]; [12]): 12%
- Total Cell Count (U2OS [1]; [12]): 114
- Population Apoptotic (%) (U2OS [1]; [13]): 76%
- Population Fragmented Nuclei (%) (U2OS [1]; [13]): 38%
- Population Healthy Nuclei (%) (U2OS [1]; [13]): 33%
- Population Hoechst High Intensity Objects (%) (U2OS [1]; [13]): 6%
- Population Membrane Permeable-Phenotype (%) (U2OS [1]; [13]): 7%
- Population Mitochondria Different-Phenotype (%) (U2OS [1]; [13]): 7%
- Population Mitotic Cells (%) (U2OS [1]; [13]): 23%
- Population Normal (%) (U2OS [1]; [13]): 93%
- Population Pyknosed Nuclei (%) (U2OS [1]; [13]): 27%
- Population Tubulin-Different-Phenotype (%) (U2OS [1]; [13]): 17%
- Total Cell Count (U2OS [1]; [13]): 161
- Population Apoptotic (%) (U2OS [1]; [14]): 92%
- Population Fragmented Nuclei (%) (U2OS [1]; [14]): 50%
- Population Healthy Nuclei (%) (U2OS [1]; [14]): 29%
- Population Hoechst High Intensity Objects (%) (U2OS [1]; [14]): 18%
- Population Membrane Permeable-Phenotype (%) (U2OS [1]; [14]): 26%
- Population Mitochondria Different-Phenotype (%) (U2OS [1]; [14]): 26%
- Population Mitotic Cells (%) (U2OS [1]; [14]): 7%
- Population Normal (%) (U2OS [1]; [14]): 81%
- Population Pyknosed Nuclei (%) (U2OS [1]; [14]): 20%
- Population Tubulin-Different-Phenotype (%) (U2OS [1]; [14]): 26%
- Total Cell Count (U2OS [1]; [14]): 80
- Population Apoptotic (%) (U2OS [1]; [15]): 33%
- Population Fragmented Nuclei (%) (U2OS [1]; [15]): 8%
- Population Hoechst High Intensity Objects (%) (U2OS [1]; [15]): 6%
- Population Membrane Permeable-Phenotype (%) (U2OS [1]; [15]): 0%
- Population Mitochondria Different-Phenotype (%) (U2OS [1]; [15]): 14%
- Population Mitotic Cells (%) (U2OS [1]; [15]): 66%
- Population Normal (%) (U2OS [1]; [15]): 93%
- Population Pyknosed Nuclei (%) (U2OS [1]; [15]): 9%
- Population Tubulin-Different-Phenotype (%) (U2OS [1]; [15]): 12%
- Total Cell Count (U2OS [1]; [15]): 198
- Population Apoptotic (%) (U2OS [1]; [16]): 57%
- Population Fragmented Nuclei (%) (U2OS [1]; [16]): 11%
- Population Healthy Nuclei (%) (U2OS [1]; [16]): 82%
- Population Hoechst High Intensity Objects (%) (U2OS [1]; [16]): 3%
- Population Membrane Permeable-Phenotype (%) (U2OS [1]; [16]): 3%
- Population Mitochondria Different-Phenotype (%) (U2OS [1]; [16]): 21%
- Population Mitotic Cells (%) (U2OS [1]; [16]): 42%
- Population Normal (%) (U2OS [1]; [16]): 96%
- Population Pyknosed Nuclei (%) (U2OS [1]; [16]): 5%
- Population Tubulin-Different-Phenotype (%) (U2OS [1]; [16]): 13%
- Total Cell Count (U2OS [1]; [16]): 127
- Population Apoptotic (%) (U2OS [1]; [17]): 84%
- Population Fragmented Nuclei (%) (U2OS [1]; [17]): 33%
- Population Healthy Nuclei (%) (U2OS [1]; [17]): 33%
- Population Hoechst High Intensity Objects (%) (U2OS [1]; [17]): 13%
- Population Membrane Permeable-Phenotype (%) (U2OS [1]; [17]): 20%
- Population Mitochondria Different-Phenotype (%) (U2OS [1]; [17]): 16%
- Population Mitotic Cells (%) (U2OS [1]; [17]): 16%
- Population Normal (%) (U2OS [1]; [17]): 86%
- Population Pyknosed Nuclei (%) (U2OS [1]; [17]): 32%
- Population Tubulin-Different-Phenotype (%) (U2OS [1]; [17]): 37%
- Total Cell Count (U2OS [1]; [17]): 180
- Population Apoptotic (%) (U2OS [1]; [18]): 91%
- Population Fragmented Nuclei (%) (U2OS [1]; [18]): 50%
- Population Healthy Nuclei (%) (U2OS [1]; [18]): 27%
- Population Hoechst High Intensity Objects (%) (U2OS [1]; [18]): 34%
- Population Membrane Permeable-Phenotype (%) (U2OS [1]; [18]): 80%
- Population Mitochondria Different-Phenotype (%) (U2OS [1]; [18]): 53%
- Population Mitotic Cells (%) (U2OS [1]; [18]): 8%
- Population Normal (%) (U2OS [1]; [18]): 65%
- Population Pyknosed Nuclei (%) (U2OS [1]; [18]): 22%
- Population Tubulin-Different-Phenotype (%) (U2OS [1]; [18]): 66%
- Total Cell Count (U2OS [1]; [18]): 82
- Growth Rate (U2OS [2]; [3]): 0
- Growth Rate (U2OS [2]; [4]): 0
- Growth Rate (U2OS [2]; [5]): 0
- Growth Rate (U2OS [2]; [6]): 0
